The results in this text go back to ChEMBL document CHEMBL5634186, “Structure-Activity Relationship Study of Biselyngbyolide B Reveals Mitochondrial Fission-Induced Cytotoxicity in Cancer” (ACS Med Chem Lett, 2024).

SMILES strings stand for the structures. Calls of active or inactive are those of the source. The rule behind the calls is not given here.

Broadly, the IC50 is the midpoint of a concentration-inhibition curve.

The subject of data set [1] is HCT-116. Nature of the data set: Anticancer activity against human HCT-116 cells assessed as inhibition of cell viability incubated for 16 hrs by MTT assay. The data set is classed as functional, cell-based. Particulars: HCT-116, 16 h.
Data set [2] deals with HCT-116. Nature of the data set: Induction of ROS production in human HCT-116 cells assessed as deterioration of mitochondrial length and area at 1 uM incubated for 16 hrs in presence of CellLight Mitochondria-GFP by confocal microscopy analysis. The data set is classed as functional, cell-based. In a few lines: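 HCT116 cells transfected with CellLight Mitochondria-GFP, treated 1 μM for 16 h; confocal images quantified for mitochondrial length and area.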

Data set [3] relates to HCT-116. Nature of the data set: Induction of mitochondrial fission in human HCT-116 cells assessed as decrease in DRP1 phosphorylation at S637 at 0.5 to 1 uM incubated for 8 to 24 hrs by immunoblotting analysis. Format: functional, cell-based. The conditions noted are these: dose 0.5-1 µM, time 8-24 hrs. In short, it runs like this:
(§1)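 Immunoblot in HCT116 cells: p-DRP1 S616, p-DRP1 S637, DRP1, Mitofusin1, Mitofusin2 and MFF over time (0, 8, 16, 24 h); p-DRP1 S616, S637, DRP1, Mitofusin1 and OPA at 0.5 and 1 μM. β-Actin loading control.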
For orientation: Immunoblotting shows a protein as a band on a membrane.

Data set [4] can be described thus: Cytotoxicity against HEK293 cells assessed as reduction in cell viability incubated for 16 hrs by MTT assay. Format: toxicity, cell-based. Particulars: human.
Data set [5] concerns HCT-116. Nature of the data set: Induction of ROS generation in human HCT-116 cells at 0.5 to 1 uM incubated for 16 hrs by CellROX Red staining based confocal microscope analysis. The data set is classed as functional, cell-based. Particulars: dose 0.5-1 µM. In short, it runs like this: (§2)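 HCT116 cells treated 16 h with compound (0.5 or 1 μM where dosed); stained 30 min with MitoTracker Deep Red FM (membrane potential) or CellROX Red FM (ROS); confocal imaging; mean fluorescence intensity quantified from five fields.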

Data set [6] concerns HCT-116. Nature of the data set: Induction of mitochondrial membrane potential loss in human HCT-116 cells at 0.5 to 1 uM incubated for 16 hrs by mitotracker red staining based confocal microscope analysis. Format: functional, cell-based. Particulars: dose 0.5-1 µM. In short, it runs like this:
as §2

Data set [7] concerns HCT-116. Nature of the data set: Induction of mitochondrial fission in human HCT-116 cells assessed as increase in DRP1 phosphorylation at S616 at 0.5 to 1 uM incubated for 8 to 24 hrs by immunoblotting analysis. Format: functional, cell-based. Particulars: dose 0.5-1 µM, time 8-24 hrs. In short, it runs like this:
as §1

Take `CCCCC[C@@H]1C/C=C/C=C/C[C@H](C)/C=C(\C)[C@@H](OC)C/C=C/[C@@H](O)CC(=O)O1`: the 50% inhibitory concentration (IC50) in the data set with HCT-116 [1] is 23 µM. Moreover, the outcome in the data set with HCT-116 [2] and in the data set with HCT-116 [7] was Active. For the same compound, the outcome in the data set on HCT-116 [3], in the data set on HCT-116 [5] and in the data set with HCT-116 [6] was inactive. The IC50 at 16 h in data set [4] amounted to 20.2 µM.
For the compound `C/C=C/C/C(C)=C\[C@@H]1C/C=C/C=C/C[C@H](C)/C=C(\C)[C@@H](OC)C/C=C/[C@@H](O)CC(=O)O1`, in the data set on HCT-116 [1], the IC50 amounted to 8.9 µM. For the same compound, the IC50 at 16 h in data set [4] stood at 18.1 µM.
For `C/C=C/C/C(C)=C\[C@H]1C/C=C/C=C/C[C@H](C)/C=C(\C)[C@@H](OC)C/C=C/[C@@H](O)CC(=O)O1`, the half-maximal inhibitory concentration (IC50) in the data set on HCT-116 [1] came out at 3.2 µM. Besides, the IC50 at 16 h in data set [4] turned out to be 20.6 µM.
For `C/C=C/C/C(C)=C\[C@H]1C/C=C/C=C/C[C@H](C)/C=C(\C)[C@@H](O)C/C=C/[C@@H](O)CC(=O)O1`, in that order: 6.9 µM and 21.6 µM.
For `C/C=C/C/C(C)=C\[C@H]1C/C=C/C=C/C[C@H](C)/C=C/[C@@H](OC)C/C=C/[C@@H](O)CC(=O)O1`, in that order: 7.1 µM and 11.8 µM.
For `CO[C@H]1C/C=C/[C@@H](O)CC(=O)O[C@@H](c2ccc(C)cc2)C/C=C/C=C/C[C@H](C)/C=C/1C`, in that order: 7.8 µM and 16.5 µM.
